Data published in ChEMBL document CHEMBL1123913, “Discovery and anticonvulsant activity of the potent metabolic inhibitor 4-amino-N-(2,6-dimethylphenyl)-3,5-dimethylbenzamide” (1987).
The source made the active and inactive calls. No cut-off for these calls is given here.

Legend:
[1] = species on record: Mus musculus; assay: Ataxia or neurological deficit was measured as horizontal screen test(HS) in mice; type: functional
In short: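 Male CF1 mice (20–25 g), fasted 90 min, given oral doses as suspension in 5% acacia/water, then placed on a 13 cm × 13 cm wire screen. Retested at the time of peak effect with at least four doses and 12 mice per dose. ED50 by Litchfield–Wilcoxon, with 95% confidence limits.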

[2] = tested on: Mus musculus; assay: Plasma concentration was determined after 60 min of oral administration in mice; type: functional, organism-based
In short: (§1)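 Three groups of two mice dosed orally at 1.7, 3.5 or 5.6 mg/kg, suspended in 5% acacia. Blood taken by cardiac puncture under methoxyfluorane into heparin, plasma stored at −30 °C. Parent and N-acetyl metabolite measured by C18 HPLC with absorbance detection against plasma standards of 50–2000 ng/mL. Detection limit 25 ng/mL. Mean ± SEM.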

[3] = tested on: Mus musculus; assay: Antagonistic activity against MES(Maximal Electroshock)-induced seizures after oral administration to mice; type: functional
In short: (§2)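 Fasted (90 min) mice dosed orally with a range of doses as suspension in 5% acacia/water. Electroshock 40 mA, 0.1 s, ac, via corneal electrodes at the time of peak effect, using at least four doses, 12 mice per dose. ED50 for prevention of tonic-extensor convulsions by Litchfield–Wilcoxon, with 95% confidence limits.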

[4] = tested on: Mus musculus; assay: Time taken for peak anticonvulsant effect(TPE) was measured by oral administration to mice; type: functional
In short: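 Fasted mice, four per group, given a range of oral doses in 5% acacia/water. Challenged with corneal electroshock (40 mA, 0.1 s, ac) at 0.5, 1, 2, 3 and 4 h after dosing to find the time of peak anticonvulsant effect.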

[5] = tested on: Mus musculus; assay: Plasma concentration was determined after 120 min of oral administration in mice; type: functional, organism-based; in short: as §1
[6] = tested on: Mus musculus; assay: Plasma concentration was determined after 30 min of oral administration in mice; type: functional, organism-based; in short: as §1
[7] = tested on: Mus musculus; assay: Effect on Hexobarbitol-Induced sleeping time in mice at a dose of 0 mg/kg peroral administration; type: functional; conditions: route oral
In short: (§3)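 Groups of 10 fasted mice dosed orally in 5% acacia/water. Hexobarbital 100 mg/kg ip, solubilized with stoichiometric NaOH, given 0.5 h later. Sleeping time is loss of righting reflex, to the nearest minute. Reported as mean ± SEM and percent increase over hexobarbital control.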

[8] = tested on: Mus musculus; assay: Effect on Hexobarbitol-Induced sleeping time in mice at a dose of 15.2 mg/kg peroral administration; type: functional; conditions: route oral
In short: (§4)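 Groups of 10 fasted mice dosed orally in 5% acacia/water. Hexobarbital 100 mg/kg ip, solubilized with stoichiometric NaOH, given 1.0 h later. Duration of loss of righting reflex to the nearest minute. Mean ± SEM, percent increase over hexobarbital control, p < 0.05 significance.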

[9] = tested on: Mus musculus; assay: Antagonistic activity against MES-induced seizures after oral administration to mice; type: functional; in short: as §2
[10] = tested on: Mus musculus; assay: Effect on Hexobarbitol-Induced sleeping time in mice at a dose of 7.6 mg/kg peroral administration; type: functional; conditions: route oral; in short: as §4
[11] = tested on: Mus musculus; assay: Effect on Hexobarbitol-Induced sleeping time in mice at a dose of 30.4 mg/kg peroral administration; type: functional; conditions: route oral; in short: as §4
[12] = tested on: Mus musculus; assay: Effect on Hexobarbitol-Induced sleeping time in mice at a dose of 3.8 mg/kg peroral administration; type: functional; conditions: route oral; in short: as §4
[13] = tested on: Mus musculus; assay: Antagonistic activity against MES (Maximal Electroshock)-induced seizures after oral administration to mice; type: functional; in short: as §2
[14] = tested on: Mus musculus; assay: Ataxia or neurological deficit was measured as horizontal screen test(HS) in mice at a dose of 160 mg/kg; NA means Not active; type: functional, organism-based; design: dose 160 mg/kg
[15] = tested on: Mus musculus; assay: Effect on Hexobarbitol-Induced sleeping time in mice at a dose of 3.2 mg/kg peroral administration; type: functional; conditions: route oral; in short: as §3
[16] = tested on: Mus musculus; assay: Plasma concentration was determined after 360 min of oral administration in mice; type: functional, organism-based; in short: as §1
[17] = Protective index (HS ED50/MES ED50) after oral administration in mice; type: functional
In short: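 Ratio of the horizontal-screen ED50 to the MES ED50. Both come from oral dosing of fasted mice in 5% acacia/water at the time of peak effect and are calculated by Litchfield–Wilcoxon.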

[18] = tested on: Mus musculus; assay: Effect on Hexobarbitol-Induced sleeping time in mice at a dose of 6.4 mg/kg peroral administration; type: functional; conditions: route oral; in short: as §3
[19] = tested on: Mus musculus; assay: Plasma concentration was determined after 240 min of oral administration in mice; type: functional, organism-based; in short: as §1
[20] = tested on: Mus musculus; assay: Effect on Hexobarbitol-Induced sleeping time in mice at a dose of 12.8 mg/kg peroral administration; type: functional; conditions: route oral; in short: as §3
[21] = tested on: Mus musculus; assay: Effect on Hexobarbitol-Induced sleeping time in mice at a dose of 1.6 mg/kg peroral administration; type: functional; conditions: route oral; in short: as §3
[22] = tested on: Mus musculus; assay: Ataxia or neurological deficit was measured as horizontal screen test(HS) in mice at the highest dose of 300 mg/kg; NA means Not active; type: functional, organism-based; design: dose 300 mg/kg

Compound | ED50 [1] | Concentration [2] | TPE [4] | Concentration [5] | Concentration [6] | ED50 [13] | other results
Cc1cc(C(=O)Nc2c(C)cccc2C)cc(C)c1N | 64 mg/kg | 1160 ng/mL | 1 h | 1060 ng/mL | 1480 ng/mL |  | ED50 [3]: 5.6 mg/kg
Cc1cc(C(=O)Nc2c(C)cccc2C)ccc1N | 84 mg/kg |  | 1 h |  |  |  | Sleeping time [7]: 66.4 min; Sleeping time [8]: 85.5 min; ED50 [9]: 3.5 mg/kg; Sleeping time [10]: 97.9 min; Sleeping time [11]: 133.8 min; Sleeping time [12]: 85.6 min
CC(=O)Nc1ccc(C(=O)Nc2c(C)cccc2C)cc1C | 56 mg/kg | 97 ng/mL | 1 h | 91 ng/mL | 79 ng/mL | 4.5 mg/kg | 
O=C1NC(=O)C(c2ccccc2)(c2ccccc2)N1 [PHENYTOIN] | 210 mg/kg |  | 1 h |  |  | 9.4 mg/kg | 
CC(=O)Nc1c(C)cc(C(=O)Nc2c(C)cccc2C)cc1C |  |  | 2 h |  |  | 170 mg/kg | ED50 [14]: inactive
Cc1cccc(C)c1NC(=O)c1ccc(N)cc1 [AMELTOLIDE] | 23 mg/kg | 893 ng/mL | 0.5 h | 656 ng/mL | 1090 ng/mL | 1.7 mg/kg | Sleeping time [15]: 69.3 min; Concentration [16]: 299 ng/mL; PI [17]: 13; Sleeping time [7]: 59.6 min; Sleeping time [18]: 75 min; Concentration [19]: 394 ng/mL; Sleeping time [20]: 76.4 min; Sleeping time [21]: 67.9 min
CC(=O)Nc1ccc(C(=O)Nc2c(C)cccc2C)cc1 |  | 587 ng/mL | 2 h | 545 ng/mL | 412 ng/mL | 3.8 mg/kg | Concentration [16]: 225 ng/mL; ED50 [22]: inactive; Concentration [19]: 425 ng/mL
